From paper PMC9294072 (ACS chemical biology, 2022)
Where no end group is shown, it is not given here. [ ]: non-standard residue; d: D form. Arg(Me2a) = CN(C)C(=N)NCCC[C@H](N)C(=O)O; Arg(Me2s) = CN=C(NC)NCCC[C@H](N)C(=O)O; pS = N[C@@H](COP(=O)(O)O)C(=O)O

Target: T1, hNatD (Homo sapiens, UniProt Q86UY6)
Test: Continuous fluorescence-based acetylation assay
Format: biochemical
Details: G4V relative to G4D
Summary of the method: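 hNatD activity monitored continuously by fluorescence at 25 °C. All components except peptide were preincubated for 10 min, then the reaction was started with varying peptide concentrations. For AcCoA characterization, the peptide substrate was fixed at 50 μM. Readings were taken at 400–415 nm and 460–485 nm. Signal was converted to CoA via a standard curve, and initial velocities were fit to Michaelis-Menten or substrate-inhibition models. Run at least in duplicate.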

Substance | fold higher kcat/Km for G4V than G4D
G4V: oncohistone H4/H2A pentapeptide with G4V mutation (SGRVK-NH2) | 7 fold

Same assay, conditions: H2A peptide vs H4 peptide of the same length

Substance | fold reduction in kcat/Km compared to corresponding H4 peptides
H2A-12: C-terminal truncated H2A synthetic peptide, 12 residues (SGRGKQGGKARA-NH2; UniProt P0C0S8 2-13, looked up, fragment) | about 4 fold

Same assay, conditions: SMARCD2-derived pentapeptide vs H4-5 (also H2A-5)

Substance | fold difference in kcat and kcat/Km compared to H4-5
SGRGA | less than 2 fold

Same assay, conditions: fluorescence assay; compared to H4-5

Substance | kinetic parameters relative to unmodified H4-5 (in words)
H4K5ac: H4 pentapeptide with Lys5 acetylation (SGRGK(Ac)-NH2) | comparable kinetic parameters

Same assay, conditions: normalized to wild-type H4-5; fluorescence assay

Substance | fold decrease in kcat compared to H4-5 | fold reduction in kcat/Km compared to H4-5
G2E: oncohistone H4/H2A pentapeptide with G2E mutation (SERGK-NH2) | 3 fold | –
G4D: oncohistone H4/H2A pentapeptide with G4D mutation (SGRDK-NH2) | less than 2 fold | –
G4S: oncohistone H4/H2A pentapeptide with G4S mutation (SGRSK-NH2) | 7 fold | 17 fold
G4V: oncohistone H4/H2A pentapeptide with G4V mutation (SGRVK-NH2) | less than 2 fold | –
H4R3me1: H4 pentapeptide with Arg3 monomethylation (SG[Rme1]GK-NH2; UniProt P62805 2-6, looked up, fragment) | – | 3.6 fold
H4R3me2a: H4 pentapeptide with Arg3 asymmetric dimethylation (SG[Arg(Me2a)]GK-NH2; UniProt P62805 2-6, looked up, fragment) | – | 8 fold
H4R3me2s: H4 pentapeptide with Arg3 symmetric dimethylation (SG[Arg(Me2s)]GK-NH2) | – | 17 fold
H4pS1: H4 pentapeptide with Ser1 phosphorylation ([pS]GRGK-NH2) | 2.3 fold | over 100 fold
R3H: oncohistone H4/H2A pentapeptide with R3H mutation (SGHGK-NH2) | 1.5 fold | 6.5 fold
R3Q: oncohistone H4/H2A pentapeptide with R3Q mutation (SGQGK-NH2) | 3 fold | 200 fold
S1L: oncohistone H4/H2A pentapeptide with S1L mutation (LGRGK-NH2) | 5 fold | –

Target: T1, hNatD
Test: MALDI-MS acetylation assay
Format: biochemical
Details: relative to wild-type H4-5
Summary of the method: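 Human NatD 50 nM with 50 µM AcCoA in 25 mM HEPES, 150 mM NaCl, pH 7.5, 25 °C. Reaction started by adding peptide in 2-fold dilutions. Cysteine peptides were pre-reduced with DTT and diluted in buffer containing 10 mM DTT. Timed aliquots were quenched 1:1 in 0.1% TFA and spotted with CHCA for MALDI-MS of acetylated product. Initial slopes were fitted to Michaelis-Menten or substrate-inhibition models, in duplicate.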

Substance | fold reduction in kcat/Km compared to H4-5
CGRGK [S1C] | ~ 100 fold
S1F: oncohistone H4/H2A pentapeptide with S1F mutation (FGRGK-NH2) | over 1,000 fold
SGCGK [R3C] | 17 fold
